From PubChem BioAssay come the findings set out here.

Calls of active or inactive are those of the source.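 The calls were made as follows, unless noted: active = inhibition of the reporter signal at or above 50%; inactive = inhibition below 50%.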

Assay [1] can be described thus: inhibitors of TNFa-induced NFkB p65 translocation, primary screen, imaging, HUVEC, MLSMR starter and 10KST1 sets (AID 438;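 active = inhibition above 20% together with a positive visual image hit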;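 also: compound added about 3h40 before a 20 min TNFalpha stimulation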;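 as to inhibition: signal is the nuclear over cytoplasmic p65 intensity ratio per well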). The settings on record: HUVEC TNFa-induced p65 nuclear translocation; cell count: measured here: nuclei count (cytotoxicity indicator), at 2.08 µM; inhibition: at 2 µM, stronger effect = higher value, 0% TNFa-plus-vehicle, 100% no-TNFa wells.
A short description of assay [2]: reduction of polyQ htt aggregates in cells – imaging, exon1htt(103Q)mCFP cells, high-content imaging, primary screen (AID 483;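 active = visual image review flags a hit and inhibition of aggregation exceeds 20%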;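 also: compound exposure lasted 3 days before fixation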;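 as to nuclei count: percent of the per-plate median nuclei count of sample wells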). The following applies: exon1htt(103Q)mCFP cell line, aggregate imaging, at 2 µM; inhibition of aggregation: stronger effect = higher value; nuclei count: measured here: cell count, toxicity.
Assay [3] is described as follows: endothelial E-selectin expression blockers – imaging, HUVEC, immunofluorescence, MLSMR starter and 10KST1 sets, primary screen (AID 487;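 active = visually confirmed hit in the image check and inhibition above 20%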;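 as to inhibition: signal is fraction of cell area covered by stained E-selectin grains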;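 as to nuclei count: 100% = median nuclei count of all wells on the same plate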). The following applies: HUVEC TNFalpha-induced E-selectin immunofluorescence imaging, at 2 µM; inhibition: stronger effect = higher value; nuclei count: measured here: cell number, toxicity.
The target of assay [4] is Voltage-gated potassium channel subunit beta-2 (Rattus norvegicus) (UniProt P62483). Briefly: inhibitors of rat Kvbeta2 reductase activity – biochemical, NADPH fluorescence, primary screen (AID 622;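 active = fluorescence slope higher than the sample average by over 3 SD, cut at about -0.22 in these data, passing the limit was not always enough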;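 also: slope of raw intensity against log time taken from 70 to 1610 s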). The following applies: recombinant KvBeta, 4-cyanobenzaldehyde reduction, at 10 µM, stronger effect = higher value.
Chain of Voltage-gated potassium channel subunit beta-2 (Rattus norvegicus) (P62483 whole entry, looked up): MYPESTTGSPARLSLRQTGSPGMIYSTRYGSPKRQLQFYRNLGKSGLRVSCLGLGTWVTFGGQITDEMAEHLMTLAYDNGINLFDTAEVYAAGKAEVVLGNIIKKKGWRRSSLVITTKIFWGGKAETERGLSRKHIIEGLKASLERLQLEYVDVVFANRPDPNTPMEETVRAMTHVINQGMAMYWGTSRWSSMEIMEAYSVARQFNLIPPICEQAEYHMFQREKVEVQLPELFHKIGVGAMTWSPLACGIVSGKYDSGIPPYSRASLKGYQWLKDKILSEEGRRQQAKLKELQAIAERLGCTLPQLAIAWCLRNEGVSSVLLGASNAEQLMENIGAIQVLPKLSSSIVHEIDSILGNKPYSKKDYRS
For assay [5] the target is unchanged. Briefly: enhancers of rat Kvbeta2 NADPH turnover – biochemical, NADPH fluorescence, primary screen (AID 623;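 active = NADPH fluorescence slope more negative than the mean of all samples by about 3 SD, 99.7% confidence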;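 also: fluorescence intensity change per second fitted from 20 to 320 s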). The settings on record: Recombinant KvBeta, NADPH fluorescence decrease slope, 10 min; at 10 µM; stronger effect = lower value.
The target in assay [6] is Alpha-2C adrenergic receptor (Homo sapiens) (UniProt P18825). Kind of assay: compounds altering alpha2C-coupled GIRK flux – cell-based, HEK293 alpha2C/GIRK1/2, thallium flux, primary screen (AID 624;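 active = fluorescence slope after compound addition differing from the mean of all screened samples at 99.7% confidence, in either direction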;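 also: slope of fluorescence ratio to pre-addition baseline per second over 15 to 24 s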). The settings on record: thallium flux BTC fluorescence, at 10 µM, actives lie on both sides.
Chain of Alpha-2C adrenergic receptor (Homo sapiens) (P18825 whole entry, looked up): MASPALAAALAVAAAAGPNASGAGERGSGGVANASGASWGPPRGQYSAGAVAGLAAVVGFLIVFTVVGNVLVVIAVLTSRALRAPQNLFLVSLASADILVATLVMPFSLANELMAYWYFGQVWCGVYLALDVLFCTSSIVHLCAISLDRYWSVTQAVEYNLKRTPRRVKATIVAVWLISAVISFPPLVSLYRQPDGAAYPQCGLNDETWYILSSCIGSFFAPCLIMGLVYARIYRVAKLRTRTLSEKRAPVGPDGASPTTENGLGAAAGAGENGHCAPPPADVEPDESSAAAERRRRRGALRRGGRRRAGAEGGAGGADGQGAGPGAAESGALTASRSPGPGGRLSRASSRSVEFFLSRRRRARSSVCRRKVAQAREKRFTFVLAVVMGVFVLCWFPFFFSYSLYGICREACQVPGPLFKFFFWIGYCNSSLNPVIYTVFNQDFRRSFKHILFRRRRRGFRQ
Assay [7] is described as follows: inhibitors of larval lipid processing in zebrafish, primary screen, whole organism, PED6 fluorescence, gall bladder and intestine (AID 686;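 active = a full or partial loss of lipid-probe fluorescence in the fish gall bladder, intestine or both, judged by eye; inactive = no fluorescence loss, or compound toxic to the fish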;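 also: larvae 5 to 7 days old with five fish per well; signal comes from phospholipase A2 cleavage of quenched PED6 carried via bile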). The following applies: Zebrafish larvae PED6 lipid processing, fluorescence scoring; screened at 20 µM (by protocol). In outline: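 Incubation: overnight exposure of larvae to compound plus PED6 / Test system: live zebrafish larvae aged 5-7 days, whole organism / Amount: 5 larvae per well / Read-out basis: visual per-well fluorescence inhibition score / Signal: visual fluorescence microscopy scoring of gall bladder, gut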

Assay [8] is described as follows: blockers of RIG-like receptor reporter activation – cell-based, Sendai virus stimulus, luciferase, 10K MLSCN set, TLR/RLR signaling modifier project, primary screen (AID 602276;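 active = inhibition at or above 50% at 10 µM; inactive = inhibition below 50%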;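 also: firefly luciferase from ISG56 promoter only with Renilla not read in this screen; 0% = Sendai virus plus DMSO and 100% = medium plus DMSO without virus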). The following applies: HEK293 RL24 IRF3 luciferase reporter, at 10 µM, stronger effect = higher value. (A reporter such as luciferase makes a cellular process visible.)
Assay [9] in a line: TLR3 IRF3 reporter activation blockers – cell-based, poly I:C stimulus, luciferase, 10K MLSCN set, primary screen (AID 602277). The settings on record: HEK293-TLR3 RL24 IRF3 luciferase reporter, at 10 µM, stronger effect = higher value.

Broadly, the inhibition is the relative decrease from the control value, in per cent. Consider `CC1(C)CC2CC(C)(CN2S(=O)(=O)c2ccc(N)cc2)C1` (stereo unspecified), for which the cell count in [1] stood at 613. Also, the inhibition in assay [1] is -9.2% (inactive); in assay [3], 65.6% (inactive); in assay [8], 10.2% (inactive); in assay [9], 18.5% (inactive). Also, the inhibition of aggregation in assay [2] was 30.3% (inactive). In addition, the results for the nuclei count in assay [2] and in assay [3] were 79.8% and 60.2%, respectively. In addition, the fluorescence slope in assay [4] is -0.374 (inactive). Further, the NADPH fluorescence slope in assay [5] is -6.2e-05 (inactive). Further, the slope in assay [6] was 0.00585 (inactive). Moreover, the compound was classed as inactive in assay [7].

Turning to `COc1ccc2c3c(c(=O)oc2c1OCC(N)=O)CCCC3`, the cell count in [1] turned out to be 609. Further, the inhibition in [1] is -3.8% (inactive); in assay [3], -29.2% (inactive); in assay [8], 14% (inactive); in [9], 2.31% (inactive). In addition, the inhibition of aggregation in assay [2] was -17.4% (inactive). For the same compound, the nuclei count is 111% in assay [2] and 102% in [3]. Moreover, the fluorescence slope in assay [4] was -0.0534 (active). Also, in [5], the NADPH fluorescence slope was -8.5e-06 (inactive). The slope in assay [6] was 0.00487 (inactive). In assay [7], the result was inactive.

As to `CC(=O)Nc1ccc(NC(=O)Cn2cnc3c(cnn3C(C)(C)C)c2=O)cc1`, in assay [1], the cell count stood at 586. In addition, the inhibition in [1] was -3.3% (inactive); in assay [3] it was 0.5% (inactive); in [8] it was 2.03% (inactive); in assay [9], 2.5% (inactive). The inhibition of aggregation in assay [2] was 8.4% (inactive). In addition, the nuclei count came to 104% in [2] and 111% in [3]. Further, the fluorescence slope in assay [4] is -0.37 (inactive). Also, in [5], the NADPH fluorescence slope is -4e-05 (inactive). In addition, the slope in assay [6] is 0.00604 (inactive). Moreover, the call in assay [7] was inactive.

For the compound `CCOC(=O)N1CCC(NC(=O)Cn2cc3c(n2)CCC(C)C3)CC1` (stereo unspecified), the cell count in assay [1] turned out to be 420. Also, the inhibition was -11.9% (inactive) in [1], -5.4% (inactive) in [3], -10.4% (inactive) in [8] and -9.33% (inactive) in [9]. Besides, the inhibition of aggregation in assay [2] was 0.7% (inactive). Also, the nuclei count in assay [2] came to 108%; in [3] it was 101%. Moreover, the fluorescence slope in [4] was -0.479 (inactive). For the same compound, the NADPH fluorescence slope in [5] was 1.7e-05 (inactive). Besides, the slope in assay [6] was 0.0047 (inactive). For the same compound, in [7], the result was inactive.

On to `CCOC(=O)c1c(-c2ccc(C)o2)csc1NC(=O)CN1CCN(CC)CC1`, for which the cell count in assay [1] is 393. Besides, the inhibition in assay [1] was -0.4% (inactive); in assay [3], -12.2% (inactive); in assay [8], 11.4% (inactive); in assay [9], 22% (inactive). Also, the inhibition of aggregation in assay [2] is 8.3% (inactive). For the same compound, the nuclei count in assay [2] stood at 95.5%; in assay [3], 106%. For the same compound, in assay [4], the fluorescence slope is -0.409 (inactive). Also, in assay [5], the NADPH fluorescence slope is -3.8e-05 (inactive). Moreover, the slope in [6] is 0.0051 (inactive). Besides, the compound was classed as inactive in assay [7].

Take `O=C1C2CCCN2C(c2ccccc2)N1c1ccc(Cl)cc1` (stereo unspecified): the cell count in assay [1] worked out at 374. Also, the inhibition was 5.5% (inactive) in assay [1], -25.3% (inactive) in [3], 31.4% (inactive) in [8] and -130% (inactive) in assay [9]. For the same compound, the inhibition of aggregation in assay [2] is -14.7% (inactive). For the same compound, the nuclei count came to 99.5% in assay [2] and 114% in [3]. Besides, the fluorescence slope in assay [4] was -0.424 (inactive). In addition, the NADPH fluorescence slope in assay [5] was -6.3e-05 (inactive). Moreover, the slope in assay [6] is 0.00548 (inactive). In addition, the compound was called inactive in [7].

Take `CC(C)(C)NC(=O)C(Cc1ccccc1)NS(=O)(=O)c1cccc2nsnc12` (stereo unspecified): the cell count in [1] was 721. In addition, the inhibition in assay [1] was -19.8% (inactive); in [3] it was -49.9% (inactive); in assay [8], 3.22% (inactive); in assay [9], 8.45% (inactive). In addition, in assay [2], the inhibition of aggregation was -37.6% (inactive). In addition, the values for the nuclei count in [2] and in assay [3] were 113% and 112%, respectively. In addition, the fluorescence slope in assay [4] is -0.413 (inactive). Also, the NADPH fluorescence slope in assay [5] is 1.1e-05 (inactive). In addition, the slope in assay [6] was 0.00438 (inactive). In assay [7], the compound was classed as inactive.

With `COC(=O)Cn1cnc2sc(C)c(S(=O)(=O)N3CCC(C)CC3)c2c1=O`, in assay [1], the cell count is 543. Moreover, the inhibition in assay [1] was -2.4% (inactive); in assay [3], -31.1% (inactive); in [8] it was 6.12% (inactive); in assay [9], 8.67% (inactive). Moreover, the inhibition of aggregation in assay [2] was -10.1% (inactive). The nuclei count in assay [2] came to 106%; in assay [3], 101%. Moreover, the fluorescence slope in [4] is -0.473 (inactive). Moreover, in assay [5], the NADPH fluorescence slope was -2.3e-05 (inactive). Moreover, the slope in assay [6] is 0.00523 (inactive). Besides, the call in assay [7] was inactive.

On to `CCC(=O)Nc1nn(C)c2nc3c(C)cccc3cc12`, for which the cell count in assay [1] is 724. The inhibition in assay [1] is -9% (inactive); in assay [3], -53.9% (inactive); in [8], -2.08% (inactive); in assay [9] it was -4.15% (inactive). Moreover, in [2], the inhibition of aggregation was 27.6% (inactive). In addition, the nuclei count in [2] is 87.7%; in [3], 102%. In assay [4], the fluorescence slope is -0.281 (inactive). In addition, the NADPH fluorescence slope in assay [5] was -6.4e-06 (inactive). Also, the slope in assay [6] is 0.00513 (inactive). The outcome in [7] was inactive.

With `O=C(CSc1nnc(-c2ccccn2)n1Cc1ccccc1)N1CCCC1`, the cell count in assay [1] worked out at 340. For the same compound, the inhibition in assay [1] is 8.1% (inactive); in assay [3], 19.6% (inactive); in assay [8] it was 3.06% (inactive); in [9], 2.57% (inactive). Besides, the inhibition of aggregation in assay [2] is 7.9% (inactive). Also, the nuclei count in [2] was 112%; in assay [3], 97.4%. For the same compound, in assay [4], the fluorescence slope is -0.365 (inactive). For the same compound, the NADPH fluorescence slope in assay [5] was -6.5e-05 (inactive). In assay [6], the slope was 0.00635 (inactive). Further, in assay [7], the outcome was inactive.

For `CN(C)c1ccc(C2C3=C(CCCC3=O)OC3=C2C(=O)CCC3)cc1`, in [1], the cell count stood at 571. Also, the inhibition in assay [1] is -6.3% (inactive); in assay [3], -20.9% (inactive); in [8] it was 14.3% (inactive); in assay [9], 17% (inactive). Moreover, in assay [2], the inhibition of aggregation is 8.9% (inactive). Further, the nuclei count in assay [2] amounted to 112%; in [3], 110%. Besides, the fluorescence slope in assay [4] is -0.37 (inactive). Also, the NADPH fluorescence slope in assay [5] was -5.2e-05 (inactive). Besides, the slope in [6] is 0.00729 (inactive). Besides, the compound was classed as inactive in assay [7].

On to `COc1ccc(OC)c(NC(=O)C23CCC(C)(C(=O)C2)C3(C)C)c1` (stereo unspecified), for which the cell count in assay [1] is 512. In addition, the inhibition was -4.8% (inactive) in assay [1], -103% (inactive) in assay [3], 12.9% (inactive) in assay [8] and 26.7% (inactive) in assay [9]. In addition, in [2], the inhibition of aggregation is 4.8% (inactive). The nuclei count was determined as 98.5% in assay [2] and 125% in assay [3]. In [4], the fluorescence slope was -0.455 (inactive). The NADPH fluorescence slope in assay [5] was -0.00015 (inactive). In addition, in assay [6], the slope is 0.00548 (inactive). The compound was called inactive in [7].

For the compound `CCOC(=O)c1cnc(-n2nc(C)cc2C)nc1N1CC(C)OC(C)C1` (stereo unspecified), the cell count in assay [1] was 654. The inhibition is -15.5% (inactive) in assay [1], -1.6% (inactive) in [3], -6.36% (inactive) in assay [8] and 6.34% (inactive) in assay [9]. The inhibition of aggregation in assay [2] is 29.7% (inactive). Besides, the nuclei count in assay [2] stood at 69.8%; in [3], 96.9%. Moreover, the fluorescence slope in [4] was -0.411 (inactive). Besides, the NADPH fluorescence slope in [5] was -3.9e-05 (inactive). Further, the slope in [6] was 0.00483 (inactive). For the same compound, the compound was classed as inactive in [7].
